Results as given in ChEMBL document CHEMBL4145619, “Computer-Assisted Discovery of Retinoid X Receptor Modulating Natural Products and Isofunctional Mimetics” (J Med Chem, 2018).
Calls of active or inactive are those of the source. No cut-off for these calls is given here.

What was measured:
Assay type in all cases: cell-based
[1] = target: T1, Retinoic acid receptor RXR-alpha (Homo sapiens) (UniProt P19793); assay: Transactivation of human Gal4-fused RXRalpha LBD expressed in HEK293T cells at 30 uM after 12 to 14 hrs by dual-glo luciferase assay
T1 sequence (whole entry): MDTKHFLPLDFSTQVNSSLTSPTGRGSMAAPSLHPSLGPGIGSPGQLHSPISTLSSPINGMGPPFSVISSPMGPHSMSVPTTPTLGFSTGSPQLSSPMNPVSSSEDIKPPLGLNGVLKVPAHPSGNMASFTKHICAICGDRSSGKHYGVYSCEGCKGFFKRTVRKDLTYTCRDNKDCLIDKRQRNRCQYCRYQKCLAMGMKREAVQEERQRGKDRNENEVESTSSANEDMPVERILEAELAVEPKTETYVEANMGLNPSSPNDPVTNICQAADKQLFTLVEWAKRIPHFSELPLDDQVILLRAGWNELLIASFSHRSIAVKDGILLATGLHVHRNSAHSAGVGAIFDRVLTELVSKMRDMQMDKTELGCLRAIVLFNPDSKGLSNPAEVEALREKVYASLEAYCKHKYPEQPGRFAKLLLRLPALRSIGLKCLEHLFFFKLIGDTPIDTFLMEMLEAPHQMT
In short: (§1)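 Single-concentration selectivity profiling in Gal4-hybrid reporter gene assays in HEK293T cells. Each nuclear receptor construct (RAR, PPAR, LXR, FXR, CAR, VDR, PXR, RXR) was tested at 30 μM.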

[2] = target: T1, Retinoic acid receptor RXR-alpha (Homo sapiens); assay: Transactivation of human Gal4-fused RXRalpha LBD expressed in HEK293T cells after 12 to 14 hrs by dual-glo luciferase assay relative to bexarotene
[3] = target: T2, Retinoic acid receptor RXR-gamma (Homo sapiens) (UniProt P48443); assay: Transactivation of human Gal4-fused RXRgamma LBD expressed in HEK293T cells after 12 to 14 hrs by dual-glo luciferase assay relative to bexarotene
T2 sequence (whole entry): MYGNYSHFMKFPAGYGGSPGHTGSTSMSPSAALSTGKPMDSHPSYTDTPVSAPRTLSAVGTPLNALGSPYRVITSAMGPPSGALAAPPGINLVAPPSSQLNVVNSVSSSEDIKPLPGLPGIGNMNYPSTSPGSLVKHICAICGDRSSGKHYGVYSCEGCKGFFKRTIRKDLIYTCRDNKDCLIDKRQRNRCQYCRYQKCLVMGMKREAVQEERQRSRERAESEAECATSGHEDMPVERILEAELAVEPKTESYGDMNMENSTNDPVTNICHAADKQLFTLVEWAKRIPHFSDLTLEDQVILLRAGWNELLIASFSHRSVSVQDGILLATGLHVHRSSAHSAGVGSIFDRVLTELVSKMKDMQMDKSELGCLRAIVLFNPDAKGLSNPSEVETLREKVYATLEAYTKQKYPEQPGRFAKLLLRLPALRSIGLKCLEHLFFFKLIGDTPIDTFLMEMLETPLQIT

[4] = target: T3, Peroxisome proliferator-activated receptor delta (Homo sapiens) (UniProt Q03181); assay: Transactivation of human Gal4-fused PPARdelta LBD expressed in HEK293T cells at 30 uM after 12 to 14 hrs by dual-glo luciferase assay; in short: as §1
T3 sequence (whole entry): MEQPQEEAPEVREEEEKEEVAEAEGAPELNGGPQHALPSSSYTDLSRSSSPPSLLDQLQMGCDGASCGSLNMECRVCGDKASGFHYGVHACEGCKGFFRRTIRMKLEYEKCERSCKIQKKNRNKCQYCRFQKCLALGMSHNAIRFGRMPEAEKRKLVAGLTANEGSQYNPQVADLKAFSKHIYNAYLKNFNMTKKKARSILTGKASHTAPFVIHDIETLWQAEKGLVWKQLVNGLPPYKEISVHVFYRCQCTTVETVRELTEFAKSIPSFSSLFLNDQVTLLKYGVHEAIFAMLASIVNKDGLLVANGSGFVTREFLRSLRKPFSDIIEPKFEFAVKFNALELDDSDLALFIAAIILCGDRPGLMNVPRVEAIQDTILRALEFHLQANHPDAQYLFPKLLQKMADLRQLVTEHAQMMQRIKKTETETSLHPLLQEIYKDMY

[5] = target: T4, Oxysterols receptor LXR-beta (Homo sapiens) (UniProt P55055); assay: Transactivation of human Gal4-fused LXRbeta LBD expressed in HEK293T cells at 30 uM after 12 to 14 hrs by dual-glo luciferase assay; in short: as §1
T4 sequence (whole entry): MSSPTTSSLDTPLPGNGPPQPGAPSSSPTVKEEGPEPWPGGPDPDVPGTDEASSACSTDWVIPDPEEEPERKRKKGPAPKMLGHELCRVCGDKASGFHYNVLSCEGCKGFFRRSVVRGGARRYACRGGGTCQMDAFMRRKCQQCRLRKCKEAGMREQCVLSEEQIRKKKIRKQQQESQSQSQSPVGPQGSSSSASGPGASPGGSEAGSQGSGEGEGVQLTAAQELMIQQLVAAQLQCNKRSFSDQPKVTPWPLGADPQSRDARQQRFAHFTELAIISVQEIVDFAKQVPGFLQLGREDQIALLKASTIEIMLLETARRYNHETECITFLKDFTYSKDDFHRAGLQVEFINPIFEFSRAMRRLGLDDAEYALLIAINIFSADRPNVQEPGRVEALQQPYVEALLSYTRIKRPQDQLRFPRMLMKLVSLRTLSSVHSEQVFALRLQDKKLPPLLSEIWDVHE

[6] = target: T5, Nuclear receptor subfamily 1 group I member 2 (Homo sapiens, UniProt O75469); assay: Transactivation of human Gal4-fused PXR LBD expressed in HEK293T cells at 30 uM after 12 to 14 hrs by dual-glo luciferase assay; in short: as §1
T5 sequence (O75469 whole entry): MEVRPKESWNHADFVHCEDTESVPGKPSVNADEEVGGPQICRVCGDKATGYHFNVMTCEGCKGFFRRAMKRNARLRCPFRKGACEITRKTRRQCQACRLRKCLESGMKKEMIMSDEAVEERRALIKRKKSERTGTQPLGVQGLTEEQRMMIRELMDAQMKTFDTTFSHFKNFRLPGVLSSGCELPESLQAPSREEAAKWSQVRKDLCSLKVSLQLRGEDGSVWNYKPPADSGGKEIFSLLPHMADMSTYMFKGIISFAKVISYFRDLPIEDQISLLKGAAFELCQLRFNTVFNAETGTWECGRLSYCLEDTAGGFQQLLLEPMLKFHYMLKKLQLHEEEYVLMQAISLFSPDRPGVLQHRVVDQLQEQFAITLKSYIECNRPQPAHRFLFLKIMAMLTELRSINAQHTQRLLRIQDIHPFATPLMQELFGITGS

## CC1=C2[C@H](/C=C(\C)C(=O)O)CC[C@@H](C)[C@H]2CC1 [VALERENIC ACID]
[1]
  Activity: Active
[2]
  fold change (FC): 9
[3]
  fold change (FC): 4
[4]
  Activity: inactive
[5]
  Activity: inactive
[6]
  Activity: Not Active
